Compounds with a hit are over-represented: about 1.1% of the library has one in this group of screens.
FXIa inh 1536: inhibitors of human coagulation factor XIa; P03951; purified FXIa, Boc-Glu-Ala-Arg-AMC fluorogenic substrate; inhibition, % at 5 µM; 220,000 tested, 0.14% active; AID 798;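 active means inhibition of at least 40%; inactive means inhibition below 40%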;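 further: fluorescence of freed AMC excited at 355 nm; 0% = enzyme without compound and 100% = no enzyme blank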
Furin inh: blocks human furin protease activity; purified furin, fluorogenic substrate cleavage; 220,000 tested, 0.061% active; inhibition, % at 20 µM or 30 µM; AID 463115; in the data active means inhibition above about 25%
Target sequence (P09958 108-714 limits assumed): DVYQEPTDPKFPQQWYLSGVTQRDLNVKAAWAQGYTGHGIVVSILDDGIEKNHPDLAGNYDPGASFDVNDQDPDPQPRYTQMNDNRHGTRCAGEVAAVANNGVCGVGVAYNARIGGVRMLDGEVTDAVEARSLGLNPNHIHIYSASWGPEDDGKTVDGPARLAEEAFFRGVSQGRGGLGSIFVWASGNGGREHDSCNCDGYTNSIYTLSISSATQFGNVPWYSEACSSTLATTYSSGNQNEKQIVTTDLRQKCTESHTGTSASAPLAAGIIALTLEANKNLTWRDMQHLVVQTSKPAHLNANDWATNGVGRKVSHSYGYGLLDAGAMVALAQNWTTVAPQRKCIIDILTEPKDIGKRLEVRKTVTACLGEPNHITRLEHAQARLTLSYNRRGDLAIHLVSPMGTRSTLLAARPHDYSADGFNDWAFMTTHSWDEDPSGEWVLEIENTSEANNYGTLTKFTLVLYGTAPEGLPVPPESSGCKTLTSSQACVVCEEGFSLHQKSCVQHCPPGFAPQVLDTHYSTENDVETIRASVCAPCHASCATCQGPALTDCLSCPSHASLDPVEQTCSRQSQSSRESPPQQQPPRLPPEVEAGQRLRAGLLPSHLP
Calb biofilm kill: mixtures killing C. albicans biofilm | C. albicans biofilm persisters + clotrimazole, fluorescence viability; primary screen in compound mixtures of four per well | 120,000 tested, 0.02% active | AID 1242 | inhibition, % at 7.6 µM;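 active means inhibition above 30.3% in the primary screen of four-compound pools, then above 30% when the compound was retested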;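 further: compounds exposed to preformed 24 h biofilms for 48 h; 0% = untreated biofilm control and 100% = clotrimazole plus chlorhexidine kill blank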
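Assay system: C. albicans biofilms / Medium: RPMI/MOPS medium, pH 7.0 / Schedule: biofilm formation 24 h, compound exposure 48 h, 37 °C / Measured by: Alamar Blue fluorescence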
hK5 inh: inhibitors of human kallikrein 5 | AID 873 | 210,000 tested, 0.59% active | Q9Y337 | recombinant hK5, fluorogenic AMC substrate cleavage | inhibition, % at 5 µM;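 active means inhibition of 40% or more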;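 further: 0% = enzyme controls without compound and 100% = no-enzyme blanks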
Thrombin inh: blocks human thrombin protease activity | alpha-thrombin, Boc-VPR-AMC fluorogenic substrate cleavage | inhibition, % at 5 µM | 220,000 tested, 0.26% active;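 active means inhibition at or above 40%; inactive means inhibition below 40%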;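 further: 0% = enzyme with no compound and 100% = wells without enzyme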
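Material: human alpha-thrombin enzyme / Medium: pH 7.5 Tris (50 mM) with NaCl 150 mM, Tween 20 0.05% / Compound: single-point dosing at 5 µM, 0.2% DMSO / Incubation: enzyme reaction carried out at room temperature / Detection: AMC fluorescence, 355/460 nm / Read-out basis: percent inhibition scaled between no-compound controls and no-enzyme blanks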
FXIIa inh 1536: blocks human coagulation factor XIIa protease activity | P00748 | purified FXIIa, Boc-QGR-AMC fluorogenic substrate, 2 h | inhibition, % at 5 µM | 220,000 tested, 0.3% active | AID 800; in the data active means inhibition above about 40%;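 further: 0% = enzyme with no compound and 100% = blank without enzyme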
The depositor's hits bear a star; . = no result shown.

SMILES	FXIa inh 1536	Furin inh	Calb biofilm kill	hK5 inh	Thrombin inh	FXIIa inh 1536
O=C(c1cc2ccccc2o1)N(C1CC1)C1(C(=O)Nc2ccccc2)CCCC1	-1.9	-23.8	-4.0	0.5	-4.3	.
O=C1c2ccccc2C(=O)N1/N=C/c1ccc(O)c(O)c1O	23.3	-2.5	19.0	44.9*	11.2	30.8
Cc1cc(C)c2nc(-c3ccccn3)cc(C(=O)n3cccn3)c2c1	25.0	-5.0	9.4	24.7	14.8	17.0
Cc1oc(C(C)(C)C)cc1C(=O)Nc1ccc2c(c1)OCO2	-2.9	-23.1	15.5	1.3	1.3	8.4
O=C1N=c2ccc(Br)cc2=C1c1sc(=S)n(NS(=O)(=O)c2ccccc2)c1O	2.6	-10.3	-5.5	3.2	14.3	13.4
CCOc1c(CNc2nnnn2C)cccc1OC	-4.2	-23.9	11.0	-9.0	-1.5	-1.4
O=C(CN(Cc1cccs1)C(=O)CCC(=O)Nc1nccs1)NCc1ccccc1	7.6	-23.1	.	104.6*	16.7	106.8*
CCOC(=O)C1=C(CC)Nc2ccccc2N=C1NC(=O)CCN1C(=O)C2CCCCC2C1=O (centres undefined)	31.8	-7.2	12.0	54.1*	36.1	24.1
O=C(NCC(c1cccnc1)N1CCN(c2ccccc2)CC1)OCc1ccccc1 (centres undefined)	5.3	-19.7	7.9	0.6	2.3	17.0
O=C(Nc1nc(-c2ccncc2)cs1)c1ccc(F)cc1	-5.5	-19.5	12.9	-2.0	-9.2	6.5
CC1(C)CC(=O)C(C=Nc2cccnc2)=C(O)C1	-3.9	40.9*	.	0.8	1.1	0.5
CCOC(=O)Nc1sc(C)nc1-c1ccccc1	18.6	-8.6	.	196.1*	13.1	10.2
O=C(N/N=C/C=C/c1ccccc1)c1cnccn1	2.2	-6.0	.	-13.6	-3.3	9.4
O=C(NC1CCCC1)C(c1ccccn1)N(C(=O)c1csnn1)C1CCCCC1 (centres undefined)	21.0	-23.4	-3.5	-4.8	-0.8	28.4
O=C(CN(Cc1ccco1)C(=O)CCC(=O)Nc1nccs1)NCc1ccccc1	4.4	-15.4	7.2	-7.1	0.2	11.7
CC1(C)CC(=O)C(C=Nc2ccncc2)=C(O)C1	.	-8.3	.	.	.	.
CCCCc1c(C)nc2ccc(Br)cc2c1SCCC#N	10.2	-5.8	4.5	47.3*	98.8*	6.7
COc1ccc(NC(=O)C2CCCN2S(=O)(=O)c2ccc(C)cc2)cc1 (centres undefined)	1.5	-21.6	.	-10.0	-1.4	14.7
Cc1ccc(NC(=O)CN(c2ccccc2)S(=O)(=O)N(C)C)cc1C	9.2	-19.6	8.0	43.0*	28.5	20.3
CCNC(=O)C1CC(=O)N(Cc2ccc3c(c2)OCO3)C(=Nc2ccc(F)cc2)S1 (centres undefined)	-5.5	32.2*	.	-1.7	-12.1	-4.0
CC(/C=C/c1ccccc1)=N/NC(=O)c1cnccn1	4.4	26.5*	11.1	-9.3	2.5	11.0
Cc1cccc(C)c1OCCNC(=O)C(=O)NCc1ccco1	0.8	-20.3	4.9	4.1	1.2	11.5
O=C(C1CC=CCC1)N1CCC(CO)(Cc2ccc(Cl)cc2)CC1 (centres undefined)	0.0	-26.8	20.4	.	-2.0	7.8
COc1ccc(C2C(=O)c3ccccc3C2=O)cc1OC	8.9	3.2	19.9	18.1	55.7*	17.3
O=C(Oc1ccc(=O)n(-c2ccccc2)n1)c1cccc(Cl)c1	68.0*	-25.0	.	-9.0	5.1	17.5
SMILES	FXIa inh 1536	Furin inh	Calb biofilm kill	hK5 inh	Thrombin inh	FXIIa inh 1536
COC(=O)NCC(c1ccco1)N1CCN(c2ccc(F)cc2)CC1 (centres undefined)	0.5	-13.8	-1.2	43.3*	27.4	-2.3
CS(=O)(=O)NCCCNc1ccc(Cl)cc1[N+](=O)[O-]	-2.4	-18.7	.	-10.3	0.6	17.8
COc1ccc(-c2ccc(CCC(=O)O)n2-c2ccccc2O)cc1	5.0	-3.2	6.9	15.5	58.5*	16.7
CC(C)CCN(C)C1CCN(S(=O)(=O)c2cccc(C(F)(F)F)c2)CC1	3.6	-25.0	.	52.5*	25.6	-8.6
CC(=O)OCC(=O)Nc1cc(S(=O)(=O)N2CCCCCC2)ccc1Cl	1.0	-31.7	-2.1	-1.4	.	5.0
O=c1[nH]c2cc(NCCO)c([N+](=O)[O-])cc2[nH]1	-8.9	0.3	9.2	-10.6	-5.3	-2.9
COc1cccc(Nc2nc3ccccc3n3cnnc23)c1	2.0	-4.0	.	64.0*	1.6	16.9
O=C(NC(=S)N1CCN(Cc2ccccc2)CC1)c1ccco1	-3.4	-28.9	11.6	-2.4	-4.5	5.2
COc1cc(/C=N/Nc2cc(C)nc(NS(=O)(=O)c3ccccc3)n2)ccc1O	66.7*	10.3	15.6	23.0	25.7	37.4
O=C(C1CCN(c2ccc(N3CCOCC3)nn2)CC1)N1CCN(c2ccc(F)cc2)CC1	-6.2	-16.3	.	105.7*	-0.1	-9.7
S=C(NCc1ccccc1)N1CCN(C2CCCCC2)CC1	-1.3	-30.7	18.4	-0.5	1.6	9.7
CC(=O)n1nc(-c2ccc(C)cc2)nc1NCc1ccco1	-0.6	-22.1	62.0	5.8	68.9*	10.4
CCCc1cc(=O)n2[nH]cnc2n1	18.0	-12.7	.	-3.6	-0.7	21.6
CCOC(=O)c1c(C)nc2c(c1-c1cc(OC)ccc1OC)C(=O)CC(C)(C)C2	2.6	1.0	12.7	3.4	2.7	8.5
Nn1c(C2CCCCC2)nc2ccccc2c1=O	58.4*	-8.1	17.8	39.2	22.9	61.5*
NS(=O)(=O)c1ccc(CCNC(=O)CN2CCCCCC2)cc1	0.6	-32.5	9.1	3.9	-0.4	10.7
Fc1ccc(Oc2cnc3ccccc3n2)cc1	-1.5	-36.2	21.6	2.7	95.3*	10.0
COc1cc(SSc2cc(OC)cc([N+](=O)[O-])c2N)c(N)c([N+](=O)[O-])c1	4.9	-10.0	14.0	3.5	4.2	11.0
NC(=O)c1ccsc1NC(=O)c1nc(-c2ccccc2)n(-c2ccccc2)n1	2.5	-21.7	.	-36.9	44.1*	8.3
CCCCCOc1ccc(C(=O)NC(C(=O)O)C(C)C)cc1 (centres undefined)	11.2	-20.2	.	41.0*	8.9	-0.6
Cc1onc(-c2ccccc2)c1C(=O)NCc1ccccn1	0.4	-16.6	.	2.4	-20.9	-5.5
O=C(N/N=C/c1c[nH]c2ccccc12)c1cc(-c2cccc3ccccc23)n[nH]1	6.6	-9.9	10.4	25.3	43.5*	-4.1
Cc1cc(=O)oc2cc(NC(=O)CC3(CC(=O)O)CCCC3)ccc12	-0.2	-64.1	19.6	52.4*	-4.0	-1.3
Cn1c(-c2ccccc2)cnc1SCC(N)=O	10.2	-17.6	.	2.8	-1.0	58.8*

High-throughput results (PubChem)
